The subject of this data set is MS2 coat protein. The experiment in a line: apparent Kd, MS2 coat protein; higher = weaker binding; RNA-MaP array; FMN 200 µM where present. The procedure, abridged: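 Each design was made on Illumina sequencing-chip clusters by stalled E. coli RNA polymerase and titrated with SNAP-549-labelled MS2 coat protein from 0.7 or 1.5 nM, doubling to 3 µM, in the absence and then the presence of constant ligand. The buffer was 100 mM Tris-HCl pH 7.5, 80 mM KCl, 4 mM MgCl2, BSA, DTT, yeast tRNA and Tween-20. The apparent Kd is the median of filtered per-cluster fits of binding curves, with green signal normalised to red-channel RNA signal and control-cluster median Fmax.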

The mark [1] stands for this setting: designed as: ON switch for flavin mononucleotide, no ligand.
The mark [2] stands for this setting: ligand present: flavin mononucleotide, designed as: ON switch for flavin mononucleotide.
Where [3] appears, read: designed as: OFF switch for flavin mononucleotide, no ligand.
Where [4] appears, read: ligand present: flavin mononucleotide, designed as: OFF switch for flavin mononucleotide.

As for “AUAAAUAUAGCGAUAUGAUCGAGAGAUCAUGUCGCUAAAGUUAGAAGGACAUGAGGAUCACCCAUGUAGGAUAUGGGAGUAUGA”, the “apparent Kd” value worked out at 170 nM under setting [1] and 62.8 nM under setting [2].

As to “AAGAAGUCAGGAUAUGCUGCUCGUCACUUGCGUGAUGAGUAGCAGAAGGGACAUGAGGAUCACCCAUGUGGAAG”, the “apparent Kd” value is, setting by setting: under setting [3], 111 nM; under setting [4], 240 nM.

Regarding “UGCAGGUGAGGAUAUGCGGGCGAUUAAACAUAUAAAUGCAAGCAGAAGGCACAUGAGGAUCACCCAUGUAGUCC”, the “apparent Kd” value is, setting by setting: under setting [3], 26 nM; under setting [4], 36.1 nM.

Take “AGGGUGUCGCUCAAUAACAUGAGGAUCACCCAUGUGCAUUAGAGAAGGGACCCGGGCGCGUGGAGUCAGGAUAUCUAUCUGCCA”: the “apparent Kd” value was found to be 34.4 nM under setting [3] and 30 nM under setting [4].

On to “AAUAUGAGCUGGAAUAACCUCAAAACAUGAGGAUCACCCAUGUAGGAUAUCAGCACGAUAAGUGCUGAGAAGGACAACCAGCUC”, for which the “apparent Kd” value reads like this: under setting [3], 13.9 nM; under setting [4], 18.1 nM.

For the sequence “GUGCGGUAGGAGAAGGACGGAGGCUUCUUUUCAUACAUGAGGAUCACCCAUGUAGGAUAUCCUACCUCACGCGGCCUACUACAG”, the “apparent Kd” value runs as follows: under setting [3], 8.74 nM; under setting [4], 7.7 nM.

As to “GGAUAACAUGAGGAUCACCCAUGUACAUGGGUACAAGGAUAUGUAAAAUAAAACAAACAAACAGAAGGUGUAAAAA”, the “apparent Kd” value is, setting by setting: under setting [1], 708 nM; under setting [2], 1450 nM.

Take “GAUUAUAAGUAAGGAUAUGUAUAUGAAACAUCUACAGAAGGUACAUGAGGAUCACCCAUGUUCUUGCAGCGUGACUCUGUGAUC”: the “apparent Kd” value runs as follows: under setting [3], 63.6 nM; under setting [4], 130 nM.

As to “AAAAAUAGAGGAUAUACAUGAAAAAAAAAAAAAAAAAAAAAACAUGAGGAUCACCCAUGUAGAAGGCUAAAAAA”, the “apparent Kd” value reads like this: under setting [3], 45.3 nM; under setting [4], 30.3 nM.

On to “AUUUAGUGCGAGAAGGCGUGGUCACAUGAGGAUCACCCAUGUCAGUACACGAGGAUAUCGAUUCACUGUAUAAACACAAGUGAC”, for which the “apparent Kd” value under setting [1] is 53.8 nM and the “apparent Kd” value under setting [2] was 6.22 nM.

Take “UAUCGCAGUGCAGGAUAUCCAAGGUUUGGCGAAGGAGAAGGGCACGCGACAUGAGGAUCACCCAUGUAAAGUGUGGCGUCCUCU”: the “apparent Kd” value reads like this: under setting [3], 116 nM; under setting [4], 62.2 nM.

On to “GCUUCACAUGAGGAUCACCCAUGUCUUCGGAGUCGAGGAUAUGGUCACUGUAAACAGUGGCCAGAAGGCGAGGAGC”, for which the “apparent Kd” value is, setting by setting: under setting [1], 54.1 nM; under setting [2], 35 nM.

In the case of “ACGGUGGUCACAGGAUAUCCGGCCCGCGUGCCUGGAGAAGGGUGACUCAGAACCACAUGAGGAUCACCCAUGUGCCUUACCGUA”, the “apparent Kd” value under setting [1] stood at 52.6 nM and the “apparent Kd” value under setting [2] is 23.9 nM.

As for “CCUCUACAUGAGGAUCACCCAUGUGAGGAUAUCUCGGAGCAGCCACUUAAGGCGCUCCAGAGAAGGCACGUGUA”, the “apparent Kd” value reads like this: under setting [3], 19.6 nM; under setting [4], 28.8 nM.

On to “AAUAACAGAGGAUAUACUGUUUUAUGUGUUUAUUAUUUUAAACAUGAGGAUCACCCAUGUAGAAGGCUGAAUAA”, for which the “apparent Kd” value runs as follows: under setting [3], 42.6 nM; under setting [4], 42.8 nM.

Regarding “AGAAUGAUGUCAGGAUAUGACGCUGAGAGCACGUCAGAAGGGACAUGAGGAUCACCCAUGUCGGGCUAAUGAAGCUAUGGCACU”, the “apparent Kd” value runs as follows: under setting [3], 8.86 nM; under setting [4], 11.7 nM.

With “GAAUUAUUGAUCCAAUUUUACAACAUGAGGAUCACCCAUGUGCAGGAUAUCGUGUGUUUUAUAUUCGAGAAGGGCAUGAACUUU”, the “apparent Kd” value came out at 213 nM under setting [3] and 495 nM under setting [4].

Turning to “ACAUGAGGAUCACCCAUGUGGACAUAGGAUAUUGGUGAUCAGGCGUGUUAUACAGGAUAGGUCUGCGAGAAGGGUGUGCGUUGC”, the “apparent Kd” value is, setting by setting: under setting [1], 406 nM; under setting [2], 218 nM.

As to “GUAGCAUGCCAAGGAUAUUCAUAUAGUAGGCAAACAUGAGGAUCACCCAUGUAAUGAGAGCACUGGGAGAAGGUGGGAUGCUAC”, the “apparent Kd” value under setting [1] is 28.6 nM and the “apparent Kd” value under setting [2] came to 21.4 nM.

As for “AACUAAGUAUUAAUGGUGUCUGACAGAAGGCAAUAGAAUGAGACCGACAUGAGGAUCACCCAUGUUGAGGAUAUGUCUUGCUAC”, the “apparent Kd” value was 6.44 nM under setting [3] and 6.73 nM under setting [4].

Turning to “ACACGACAUGAGGAUCACCCAUGUGAGGAUAUCGAACUCAACUAAGCACAAAGUAACCCGAGAAGGCACACAAU”, the “apparent Kd” value is, setting by setting: under setting [3], 25.1 nM; under setting [4], 24.1 nM.

Regarding “GGGUACAUCGGAGGAUAUCAUGUAAAUACAUGAGGAUCACCCAUGUCGAUGGAGGCAUCGGAGAUUGAGAAGGCCGAUGUACCG”, the “apparent Kd” value reads like this: under setting [1], 566 nM; under setting [2], 17.6 nM.

“GGACGUCUCAUUAACAUGAGGAUCACCCAUGUCGAAAGACAUGAGGAUAUGGAUCCUAAUUGGAUCCAGAAGGCAUGGACGUCC”: the “apparent Kd” value under setting [1] was found to be 98 nM and the “apparent Kd” value under setting [2] came to 582 nM.

As for “CUAUGAAGAAUAGGAUAUUCGAUCAAAAGGAUAGAAGAAGGGUUACAUGAGGAUCACCCAUGUAUGCACAUGAGGAUCCCUUAG”, the “apparent Kd” value under setting [3] was found to be 188 nM and the “apparent Kd” value under setting [4] stood at 196 nM.

For “GGAGCCGGCACCGAGGAUAUUCAUAUUAAAACAUGAGGAUCACCCAUGUGGGCCAGAAGGCCUUGGGAGAAGGCGGAUCGGCUCG”, the “apparent Kd” value was 305 nM under setting [1] and 30 nM under setting [2].

As to “GGUCCACAUGAGGAUCACCCAUGUUAGGAUAUCUCGCCCGAGUCGUUAUGGGCCAGGCAGAGAAGGAAUGUGAA”, the “apparent Kd” value is, setting by setting: under setting [3], 20.4 nM; under setting [4], 18.8 nM.

On to “CAGUACUGAGGAUAUACAUGAGGAUCACCCAUGUGUUCCAGCUAGGAAACUAGCAGAAGUAGAAGGCAGUACUG”, for which the “apparent Kd” value is, setting by setting: under setting [3], 24.6 nM; under setting [4], 441 nM.

For the sequence “AAACCACAUGAGGAUCACCCAUGUGAUAAAAGCAUAGGAUAUCUGGAUGUGAGAGGCGGCAGAGAAGGAUGCACGC”, the “apparent Kd” value is, setting by setting: under setting [1], 61.5 nM; under setting [2], 53.9 nM.

For the sequence “CCUAAGGACACAGGAUAUAGCGUGGUGGGUGGGCUCCAACGACGAGCGGCGCUAGAAGGGUGACCACAUGAGGAUCACCCAUGU”, the “apparent Kd” value reads like this: under setting [1], 668 nM; under setting [2], 205 nM.

“AGAGUGUGAGGAUAUAUGGUGCAGAUGAAGGGAUAGAAGGAGUAGAAGGUACAUGAGGAUCACCCAUGUUAGGA”: the “apparent Kd” value was 27.4 nM under setting [3] and 21.7 nM under setting [4].

As to “AAGCGAGGGACAGGAUAUGCGGCAAAACUUUCCGCAGAAGGGUCGACAUGAGGAUCACCCAUGUCCUUACGCUCCAAGUAGAGG”, the “apparent Kd” value runs as follows: under setting [1], 189 nM; under setting [2], 277 nM.

Turning to “GAGGCACAUGAGGAUCACCCAUGUGGGUAUAACAUAGGAUAUCACCAACAAAAUACCCGGUGAGAAGGAUGAUGCC”, the “apparent Kd” value under setting [1] was found to be 217 nM and the “apparent Kd” value under setting [2] was 113 nM.

For “CCUAAGCGAGGAUAUACAUGAGGAUCACCCAUGUCCGCGUUCAUGAGGUUAAGAUCUUGUAGAAGGCGCCAAAA”, the “apparent Kd” value under setting [3] is 33 nM and the “apparent Kd” value under setting [4] came to 161 nM.

As to “GGAUUACAUGAGGAUCACCCAUGUGAGGAUAUCGAUGUCCUGUCUUUCGUGCGGGACUCGAGAAGGCACUUGGA”, the “apparent Kd” value reads like this: under setting [3], 45.2 nM; under setting [4], 141 nM.

“UGGACCGAGCUGUCGGUUGACUCUAAGGAUAUGACAUGAGGAUCACCCAUGUGGGAUCUAAAUUGUCAGAAGGUGGGUUCUGGG”: the “apparent Kd” value was 95 nM under setting [3] and 51 nM under setting [4].

Consider “AACCUACAUGAGGAUCACCCAUGUGAGGAUAUAUUGGUAUGGAUGUUAUUUUGUAGAGGUAGAAGGCGCGUGAU”, for which the “apparent Kd” value turned out to be 15.4 nM under setting [3] and 15.4 nM under setting [4].

Take “GUGGUCAGACAUGAGGAUCACCCAUGUGGAAUAAAUAACAGACAGGAUAUGUAAUAUAGGAUAUAACAGAAGGGUCGAUUGGUG”: the “apparent Kd” value is, setting by setting: under setting [1], 89 nM; under setting [2], 77.9 nM.

With “AAGCUCGUGUGAGGAUAUGCCGCCGUUUCGGCUGCAGAAGGUGCUACGUUACAUGAGGAUCACCCAUGUCUCUGUUGUUUCGUA”, the “apparent Kd” value stood at 42.6 nM under setting [1] and 49.7 nM under setting [2].

“UUAACAUGAGGAUCACCCAUGUAUAGAUCGGUUAAUAGAAGUGAGGAUAUGCUUAAAAUAAGGUAGCAGAAGGCACUGGGUACU”: the “apparent Kd” value was 24.2 nM under setting [1] and 28.7 nM under setting [2].

“GUUCUUCCUGUGAGGAUAUCCAUGUGUCGGUGUGUGGAGAAGGUACAUGAGGAUCACCCAUGUCACCCGCGUUU”: the “apparent Kd” value worked out at 20.8 nM under setting [3] and 22.2 nM under setting [4].

Turning to “AGGUAAGAGUUAAUUGUGACGGUGAGAAGGCAAAUGGUUGUGAUUAACAUGAGGAUCACCCAUGUUGAGGAUAUCACCACCAUC”, the “apparent Kd” value is 29.5 nM under setting [3] and 137 nM under setting [4].

As for “UCGCUGCGAGGAUAUACGUUCGCGCGCUUUCGUUUGCGCGUACAUGAGGAUCACCCAUGUAGAAGGCGCGCUGC”, the “apparent Kd” value was 16.4 nM under setting [3] and 15.5 nM under setting [4].

Take “CCCAUGUGUGUGAGGAUAUGGUCAGUCAUACUCGGCCAGAAGGCACAUGAGGAUCACCCAUGUGGCCUCUCAUC”: the “apparent Kd” value was found to be 17 nM under setting [3] and 17.8 nM under setting [4].

As for “GGGAUCAUCGGAGGAUAUCAUGUAGAUACAUGAGGAUCACCCAUGUCGAUGGAGACAUCGGAGAUUGAGAAGGCCGAUGAUCCG”, the “apparent Kd” value under setting [1] was 741 nM and the “apparent Kd” value under setting [2] is 28.9 nM.

For the sequence “AUCAGCUCGUCAGGAUAUACGUCACUGCGUCAGCAGUGUGGUAAGAUCACAUGAGGAUCACCCAUGUAGAAGGGACGAGCGGAU”, the “apparent Kd” value is, setting by setting: under setting [3], 14.3 nM; under setting [4], 279 nM.

For “UGUCUAUAUGAAGGAUAUCUAAGCAUAAACCGUAGAGAAGGUCAAUAGUACAUGAGGAUCACCCAUGUUGGGAUUGAUGGGUUU”, the “apparent Kd” value was determined as 25.3 nM under setting [3] and 38.6 nM under setting [4].

“UAAUAAUUAAGAGGAUAUAUACAACAUGAGGAUCACCCAUGUACCCAUGUAGUAGAAGGCUUAUUUUUAUUUAAUAAUAUAAUU”: the “apparent Kd” value is 122 nM under setting [1] and 40.1 nM under setting [2].

Take “UGUUUGCGGCAGGAUAUCCAUCCGCGGUGUGGUGGAGAAGGGCUGACAUGAGGAUCACCCAUGUGCGUCCUGUU”: the “apparent Kd” value reads like this: under setting [3], 23.6 nM; under setting [4], 27.9 nM.

Source of the values: the EternaBench riboswitch data.
